Screens from PubChem.
Tn6 DDE FP – inhibitors of Tn6 peptide binding to human fibrin DD(E); AID 720509; 370,000 compounds, 0.21% hits; Fibrin DD(E) TRITC-Tn6 fluorescence polarization displacement; inhibition, % at 8.3 µM; P02675;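 active = inhibition above a per-campaign cutoff: mean of compounds within control limits plus 3 SD, cut at about 15% in these data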
Target sequence (P02675 whole entry, looked up): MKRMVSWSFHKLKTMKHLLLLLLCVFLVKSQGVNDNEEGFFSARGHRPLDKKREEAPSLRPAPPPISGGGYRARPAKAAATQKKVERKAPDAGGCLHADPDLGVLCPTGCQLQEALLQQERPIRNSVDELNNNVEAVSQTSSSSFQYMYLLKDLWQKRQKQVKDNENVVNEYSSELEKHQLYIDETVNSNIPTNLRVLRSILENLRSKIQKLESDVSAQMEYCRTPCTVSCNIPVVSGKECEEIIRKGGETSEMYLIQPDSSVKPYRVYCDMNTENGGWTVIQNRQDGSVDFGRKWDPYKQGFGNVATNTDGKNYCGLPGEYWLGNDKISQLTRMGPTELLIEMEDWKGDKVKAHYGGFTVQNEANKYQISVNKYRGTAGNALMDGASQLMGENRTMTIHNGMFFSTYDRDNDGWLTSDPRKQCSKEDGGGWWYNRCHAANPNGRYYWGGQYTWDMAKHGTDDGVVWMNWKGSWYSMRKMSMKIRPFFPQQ
Tn7 DDE FP – DD(E)-Tn7 binding inhibition, primary FP screen. P02675. FP displacement of FITC-Tn7 peptide from fibrin DD(E); 0% = median of compound wells per plate. inhibition, % at 8.3 µM. 370,000 compounds, 0.13% hits. AID 720508;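 active = inhibition above the mean of compounds falling within the control limits plus 3 SD of them, cut at about 14% in these data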
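Also added: labelled Tn7 tracer, 0.1 µM; Assay system: human fibrin DD(E) protein; Amount: 2 µM fibrin DD(E); Schedule: 10 min compound pre-incubation, 3 h probe incubation at room temperature; Repeats: one replicate per compound; Read-out basis: percent inhibition; Measured by: fluorescence polarization of the labelled Tn7 tracer.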
CAL PDZ FP-1 – blocks peptide binding to the human CAL PDZ domain. inhibition, % at 24.9 µM. Q9HD26. 300,000 compounds, 0.92% hits. purified CAL PDZ, TMR-peptide fluorescence polarization, 1 h;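 active = mean inhibition of at least 30% with at least half of replicates also reaching 30%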
Arr AP2 block – human beta-arrestin and AP2 interaction inhibition | AID 504490 | 340,000 compounds, 0.31% hits | inhibition, % at 10 µM | FITC-arrestin peptide / GST-AP2 beads, flow cytometry; AP2 beta2 appendage carries R879A mutation;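 active = inhibition above a set limit, near 3 SD of compounds lacking own fluorescence, cut at about 54% in these data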
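Material – GST-tagged AP2 beta2-adaptin appendage (R879A) on 4 µm glutathione beads · Probe or stimulus – fluorescein-tagged arrestin peptide at 50 nM final · Timing – 12 min plus 1 h, RT · Detection – bead flow cytometry, FITC channel · Read-out basis – inhibition as reduced fluorescein signal on beads, percent · Medium – PBS plus Tween 20 (0.05%) and BSA (0.1%)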
CAL PDZ FP-2 – human CAL PDZ-peptide interaction inhibition; purified CAL PDZ, TMR-peptide fluorescence polarization, 1 h; inhibition, % at 20 µM; 330,000 compounds, 0.02% hits;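 active = highest replicate inhibition of at least 40%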
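Read-out basis: mP drop reported as inhibition | Assay system: Tagged CAL PDZ protein CerCALP, purified | Benchmarks: Unlabelled peptide for full inhibition, DMSO wells as neutral | Schedule: 1 h incubation at room temperature before polarization reading | Buffer or medium: Sodium phosphate/NaCl buffer pH 7.4 with TCEP, IgG, Thesit | Doses: Single point, 20 µM | Measured by: Fluorescence polarization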
Each line names hits and unclear results; the compound was inactive in the other large screens. The list is not random: actives were taken first. Their share in the collection is about 1.4%.

CC(=O)c1cccc(NC(=O)c2cc(=O)c3ccccc3o2)c1	CAL PDZ FP-1 50
COc1ccc(-c2csc(N3C(=O)CNC3=S)n2)cc1	CAL PDZ FP-1 66.6
O=C(NN1CCOCC1)c1ccc(Cl)cc1	none
O=C1COc2ccccc2CN1	CAL PDZ FP-1 active
CN(c1ccc(Cl)cc1)S(=O)(=O)c1nnc(NC(=O)c2ccco2)s1	none
O=C(CN1CCN(C(=O)c2ccco2)CC1)Nc1ccc(F)cc1F	CAL PDZ FP-1 89.4
COCCCN1C(=O)[C@H](CC(=O)NCc2cccc(C(F)(F)F)c2)[C@]2(C(=O)OC)CCCCC=C12	none (no result: CAL PDZ FP-1, Arr AP2 block, CAL PDZ FP-2)
Cc1ccc2c(c1)[C@H]1[C@H](CO2)[C@H](c2ccccc2)[C@]2(C)C(=O)N(Cc3ccc(Cl)cc3)CC(=O)N12	none
O=C(c1cccc(C(F)(F)F)c1)N1CC[C@H]2[C@H](CCCN2Cc2ccccc2)C1	none (no result: CAL PDZ FP-1, Arr AP2 block, CAL PDZ FP-2)
Cc1cccc(NC(=O)CCS(=O)(=O)c2ccccc2)c1	CAL PDZ FP-1 62
Nc1[nH]c(C(=O)c2ccccc2)c(-c2cccc3ccccc23)c1C(=O)NC1CCCCC1	none (no result: CAL PDZ FP-1, Arr AP2 block, CAL PDZ FP-2)
COCCNC(=S)Nc1cc2oc3ccccc3c2cc1OC	CAL PDZ FP-1 31
O=C(Cc1ccccc1[N+](=O)[O-])N1CCOCC1	none
Cc1ccc(C(=O)NC2CCCCN(C(C)C)C2=O)cc1 (stereo not given)	none (no result: CAL PDZ FP-1, Arr AP2 block, CAL PDZ FP-2)
Cc1cccc(NC(=O)Nc2ccncc2)c1	none
COc1cc(C(=O)NCCC(C)C)ccc1OCc1ccc(Cl)cc1Cl	none
CCOc1ccc(Cl)cc1CNCCCSc1ncccn1	CAL PDZ FP-1 69.8
O=C(CCc1ccccc1)N[C@H]1C(=O)CCC[C@]12C(=O)N(Cc1ccccc1)c1ccccc12	none (no result: CAL PDZ FP-1, Arr AP2 block, CAL PDZ FP-2)
C=CCN1C(=O)[C@@H](CC(=O)N2CCN(C(=O)OCC)CC2)[C@]2(C(=O)OC)CCCCC=C12	none (no result: CAL PDZ FP-1, Arr AP2 block, CAL PDZ FP-2)
COc1ccc(OC)c(-c2oc3ccccc3c(=O)c2O)c1	none
O=C(NCC(=O)N1CCN(c2ccccc2F)CC1)c1ccco1	CAL PDZ FP-1 71
COC(=O)[C@]12C[C@H](CC(=O)N3CCC(c4ccccc4)CC3)C(=O)N(Cc3ccccc3)C1=C[C@H](C(C)(C)C)O[C@@H]2C	none (no result: CAL PDZ FP-1, Arr AP2 block, CAL PDZ FP-2)
COc1ccc(S(=O)(=O)N2CCC(C(=O)NCCC(=O)Nc3cccc(Cl)c3)CC2)cc1	CAL PDZ FP-1 40.7
COc1cc2c(cc1OC)C(c1cc3ccc(C)cc3[nH]c1=O)N(C(=O)c1ccco1)CC2 (stereo not given)	CAL PDZ FP-1 40.6
COCCNC(=O)/C(C#N)=C/c1c(N2CCN(c3ccccc3)CC2)nc2ccccn2c1=O	CAL PDZ FP-1 57.2
Nc1ccn([C@@H]2O[C@H](CO)[C@@H](O)[C@@H]2O)c(=O)n1	Tn6 DDE FP 16, Tn7 DDE FP 15
CCOC(=O)C1(Cc2ccc(Cl)cc2)CCN(Cc2ccon2)CC1	none
C[C@]12c3[nH]c4cc(-c5ccco5)ccc4c3CCN1C(=O)[C@@H](CC(=O)NCCN1CCOCC1)C[C@@H]2C(=O)N1CCCCC1	CAL PDZ FP-1 48
COc1ccc(OC)c(N(C(=O)c2snc(C(N)=O)c2N)C(C(=O)NCc2ccccc2)c2ccc(O)cc2)c1 (stereo not given)	none
C=C1CCC2C(C)(C)CCC[C@]2(C)[C@H]1CC1=C(O)C(=O)C(CO)=CC1=O (stereo not given in full)	none (no result: CAL PDZ FP-1, Arr AP2 block, CAL PDZ FP-2)
N#Cc1ccc2c(c1)nc1ccccn12	none
CCOC(=O)N1CCN(C(=O)C[C@H]2C[C@@]3(C(=O)OC)C(=C[C@H](C(C)(C)C)O[C@@H]3C)N(Cc3cccc4ccccc34)C2=O)CC1	none (no result: CAL PDZ FP-1, Arr AP2 block, CAL PDZ FP-2)
O=C(C1=C(O)C(=O)N(CCN2CCOCC2)C1c1cccc([N+](=O)[O-])c1)c1cccs1 (stereo not given)	none
Cc1ccccc1NC(=O)Nc1ccccn1	none
CCC(CC)C(=O)c1c[nH]c(C(=O)NCc2ccccc2OC)c1	none
Cc1ccccc1N(C(=O)c1csnn1)C(C(=O)NC1CCCC1)c1ccncc1 (stereo not given)	CAL PDZ FP-1 32.5
CCC(=O)N1CN(S(=O)(=O)c2ccc(C)cc2)CC1C (stereo not given)	CAL PDZ FP-1 41.6
Cc1cc(C)n(C(=O)c2cccc(S(=O)(=O)N3CCOCC3)c2)n1	CAL PDZ FP-1 63.6
Fc1ccc(Cn2cc(C(=S)N3CCOCC3)c3ccccc32)cc1	CAL PDZ FP-1 52
C=CCN1C(=O)[C@@H](CC(=O)NCCCC)[C@]2(C(=O)OCC)CCCCC/C=C/12	none (no result: CAL PDZ FP-1, Arr AP2 block, CAL PDZ FP-2)
Cc1cc(C)cc(NC(=O)NCCCN2CCN(c3ccc(F)cc3)CC2)c1	none (no result: CAL PDZ FP-1, Arr AP2 block, CAL PDZ FP-2)
Cc1ccc(Cn2c(=O)n(CCC(=O)NCc3ccc4c(c3)OCO4)c(=O)c3ccccc32)cc1	CAL PDZ FP-1 66
